Test [1] has as its target T1, human VAChT (Homo sapiens, UniProt Q16572).
T1 sequence (Q16572 1-532): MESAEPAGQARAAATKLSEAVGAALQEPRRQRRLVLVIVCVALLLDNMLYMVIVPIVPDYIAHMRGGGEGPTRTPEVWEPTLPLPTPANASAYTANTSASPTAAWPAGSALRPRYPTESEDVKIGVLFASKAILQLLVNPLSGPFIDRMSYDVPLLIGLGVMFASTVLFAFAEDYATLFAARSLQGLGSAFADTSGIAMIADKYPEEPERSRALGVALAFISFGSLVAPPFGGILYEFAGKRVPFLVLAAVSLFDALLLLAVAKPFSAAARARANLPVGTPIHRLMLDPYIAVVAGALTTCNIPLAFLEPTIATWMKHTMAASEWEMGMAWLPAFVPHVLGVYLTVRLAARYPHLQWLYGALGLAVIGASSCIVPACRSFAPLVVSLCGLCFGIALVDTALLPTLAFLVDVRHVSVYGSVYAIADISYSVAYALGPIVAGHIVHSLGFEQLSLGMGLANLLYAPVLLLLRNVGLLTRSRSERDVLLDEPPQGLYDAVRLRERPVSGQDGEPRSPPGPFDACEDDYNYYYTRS
The settings on record: read-out: Ki VAChT, mean ± SEM, cited from earlier work.

For test [2], the target named is σ1 receptor (Cavia porcellus, UniProt Q60492). The note with it: read-out: Ki σ1, mean ± SEM, cited from earlier work.
Test [3] relates to σ1 receptor. The settings on record: selectivity ratio, cited from earlier work.
Test [4] addresses T2, σ2 receptor (Rattus norvegicus, UniProt Q5U3Y7).
T2 sequence (Q5U3Y7 1-176): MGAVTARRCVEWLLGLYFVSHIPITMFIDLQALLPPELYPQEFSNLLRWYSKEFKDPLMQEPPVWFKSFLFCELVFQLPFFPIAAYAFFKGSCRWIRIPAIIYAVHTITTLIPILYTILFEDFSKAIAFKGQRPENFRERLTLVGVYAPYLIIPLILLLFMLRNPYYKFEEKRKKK
The settings on record: read-out: Ki σ2, mean ± SEM, cited from earlier work.

Test [5] deals with σ2 receptor. The settings on record: selectivity ratio, cited from earlier work.
Test [6] has as its target T1, human VAChT. Briefly: VAChT competitive binding, displacement of. In short, it runs like this: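 Postnuclear supernatant (200 µg) from PC12A123.7 cells expressing human VAChT, incubated with (−)-[3H]vesamicol and test compound (0.1–10,000 nM, 10-fold steps) in 110 mM potassium tartrate, 20 mM HEPES pH 7.4, 1 mM DTT, 0.02% sodium azide, 22 °C, 24 h. Duplicate filtration on PEI-coated GF/F filters, buffer washes, scintillation counting. Ki from rectangular hyperbola fit of averaged data; ≥2 independent assays.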

Read-outs that look alike come from different tables or passages of the source.

Sequence of σ1 receptor (Cavia porcellus, UniProt Q60492) (Q60492 whole entry): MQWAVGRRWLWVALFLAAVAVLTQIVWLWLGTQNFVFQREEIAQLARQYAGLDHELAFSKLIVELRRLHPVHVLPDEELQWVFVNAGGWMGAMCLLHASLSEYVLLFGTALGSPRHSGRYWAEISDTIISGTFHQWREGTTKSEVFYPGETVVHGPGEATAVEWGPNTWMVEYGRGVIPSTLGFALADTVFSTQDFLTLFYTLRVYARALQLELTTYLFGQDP

Consider `O=C(c1ccc(OCCF)cc1)C1CCN(C2Cc3ccccc3CC2O)CC1` (racemic) [(±)-5, (4-(2-fluoroethoxy)phenyl)(1-(3-hydroxy-1,2,3,4-tetrahydronaphthalen-2-yl)piperidin-4-yl)methanone], for which the Ki at human VAChT [1] (ref [20]) is 0.038 ± 0.0038 µM; at σ1 receptor [2] (ref [20]), 2.12 ± 0.05 µM; on σ2 receptor [4] (ref [20]), 1.86 ± 0.14 µM. Further, the σ1/VAChT in the test on σ1 receptor [3] (ref [20]) is given as 56. Further, the σ2/VAChT in the test on σ2 receptor [5] (ref [20]) was 49.

`O=C(c1ccc(OCCF)nc1)C1CCN(C2Cc3ccccc3CC2O)CC1` (racemic) [(±)-6, (6-(2-fluoroethoxy)pyridin-3-yl)(1-(3-hydroxy-1,2,3,4-tetrahydronaphthalen-2-yl)piperidin-4-yl)methanone]: the Ki is 0.00174 ± 0.00032 µM on human VAChT [1] (ref [23]), 0.0132 ± 0.0002 µM on σ1 receptor [2] (ref [23]) and 1.89 ± 0.24 µM on σ2 receptor [4] (ref [23]). Also, the σ1/VAChT in the test with σ1 receptor [3] (ref [23]) is 8. For the same molecule, the σ2/VAChT in the test on σ2 receptor [5] (ref [23]) is recorded as 1086.

`O=C(c1ccc(NCCF)cc1)C1CCN(C2Cc3ccccc3CC2O)CC1` (racemic) [(±)-7, (4-((2-Fluoroethyl)amino)phenyl)(1-(3-hydroxy-1,2,3,4-tetrahydronaphthalen-2-yl)piperidin-4-yl)methanone]: the Ki at human VAChT [6] worked out at 0.00268 ± 0.00023 µM.
